Assay outcomes from PubChem BioAssay.
Insulin prom inh = TRM-6 insulin promoter activity inhibition; TRM-6 cells (human fetal islet line), insulin promoter-eGFP reporter, imaging; reporter expression induced with tamoxifen; 0.9% of 130,000 active; inhibition, % at 2 µM;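 active = inhibition above the mean plus 3 SD, with well images judged a real hit on visual review, cut at about 60% in these data, passing the limit was not always enough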
Yeast life ext = yeast lifespan extension | S. cerevisiae growth with nicotinamide, OD615; deaD strain in restrictive glucose medium | AID 775 | inhibition of the nicotinamide effect, % at 10 µM | 0.68% of 130,000 active;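 active = inhibition above a set limit, placed 3 SD over the median of all compounds, cut at about 26% in these data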
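System: Modified budding yeast, DeaD strain | Buffer or medium: Restrictive glucose medium | Also added: 1.5 mM nicotinamide | Doses: 10 µM single point, 0.25% DMSO | Schedule: 48 h compound exposure at 30 °C, humidified | Detection: Absorbance at 615 nm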
Yeast growth inh = reduces growth of yeast BB579 in restrictive medium; S. cerevisiae BB579 growth, OD615, 48 h; inhibition, % at 10 µM; 0.51% of 140,000 active; AID 804;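 active = inhibition above a set limit, 3 SD over the mean compound inhibition, cut at about 44% in these data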
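System: Saccharomyces cerevisiae DeaD strain BB579, replicative lifespan model yeast. Buffer or medium: restrictive glucose-based CSMM-D medium. Doses: one dose, 10 µM compound with 0.25% DMSO. Timing: 4 h preincubation and 48 h exposure at 30 °C. Detection: turbidity as optical density at 615 nm. Benchmarks: amphotericin B 10 µg/mL, positive.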
RAM inhibit = inhibitors of the yeast RAM network | S. cerevisiae dse1pr::URA3 reporter, 5-FOA growth OD615, 2 d; analog-sensitive cbk1-as2 kinase mutant strain | inhibition, % at 50 µM | 1.8% of 190,000 active | AID 868;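 active = inhibition above a set limit, 3 SD over mean compound inhibition, cut at about 8.4% in these data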;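 note: inhibition rescues growth on 5-FOA so higher OD means more RAM inhibition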
Insulin prom up = MIN6 insulin promoter up-regulation; 0.3% of 190,000 active; MIN6 insulin promoter-GFP reporter, high-content imaging; stronger effect = higher value; AID 1625; z-score at 5 µM;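 active = z-score above 3 at 5 µM with at least 500 cells counted in the well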
Each line names hits and unclear results; the compound was inactive in the other large screens. The list is not random: actives were taken first. Their share in the collection is about 3%.

Cc1ccccc1Nc1nc(N)nc(CN2CCN(C(=O)c3ccccc3)CC2)n1	none (no result: Insulin prom inh, Yeast life ext, Yeast growth inh)
COC(=O)CCCCC1SCC(NC(=O)c2ccccc2)C1OC(C)=O (stereo not given)	RAM inhibit 9.2 (no result: Insulin prom inh, Yeast life ext, Yeast growth inh)
CCCC(=O)C1=C(O)C(C(=O)OC)C(C)(C)CC1=Nc1ccc(N)cc1 (stereo not given)	none
Cc1c(N2C(=O)c3cccc4cccc(c34)C2=O)c(=O)n(-c2ccccc2)n1C	Insulin prom inh 69
CCn1c(SCC#N)nc2ccccc2c1=O	none (no result: Insulin prom inh, Yeast life ext, Yeast growth inh, RAM inhibit)
Cc1cc(N2CCOCC2)nc2ccccc12	none (no result: Yeast life ext)
CCOC(=O)Cc1csc(NC(=S)NC(=O)c2cc(OC)cc(OC)c2)n1	none (no result: Insulin prom inh, Yeast life ext, Yeast growth inh)
Cc1ccc(C#CC[N+]2(CC#Cc3ccc(C)cc3)CCCCC2)cc1	Insulin prom up inconclusive
O=C(CCS(=O)(=O)c1ccc(Br)s1)Nc1ccccc1Br	none (no result: Yeast life ext, Yeast growth inh)
O=C(O)CCC(=O)NCc1c(Cl)cccc1Sc1ccc(Cl)cc1	none (no result: Insulin prom inh, Yeast life ext, Yeast growth inh, RAM inhibit)
CC(C)(C)c1ccc(CN2N=C(/C=C/c3ccccc3)CCC2=O)cc1	RAM inhibit 9.8 (no result: Yeast life ext, Yeast growth inh)
Nc1nonc1C(=O)NCCN=Cc1cc(Cc2ccccc2)cc(Br)c1O	Yeast growth inh 99
CCN(CC)C(=S)Nc1ccc(Cl)c(Cl)c1	none
CC(=O)N1C(C(=O)O)CSC1c1cccc(C)c1 (stereo not given)	none
COc1ccc2nc(SCC(=O)Nc3ccccc3)[nH]c2c1	none
COc1cc2nc(C3CCC3)n(NC(=O)COc3ccccc3)c(=O)c2cc1OC	Yeast life ext 53
O=C(O)CSc1cccc[n+]1[O-]	Yeast growth inh 89.8
CC(C)(C)c1ccc(C(CC(=O)O)NC(=O)Cc2ccc(F)cc2)cc1 (stereo not given)	none (no result: Yeast life ext, Yeast growth inh, Insulin prom up)
CCCOC(=O)c1cccc(NC(=O)COc2ccc([N+](=O)[O-])cc2)c1	RAM inhibit 10.0
CC(=O)Nc1c(C)ccc(S(N)(=O)=O)c1C	none (no result: Insulin prom inh, Yeast life ext, Yeast growth inh)
CCCCNc1oc(-c2cccs2)nc1S(=O)(=O)c1ccccc1	RAM inhibit 9.5
CC(CNS(=O)(=O)c1ccccc1)(c1ccccc1)N1CCCCC1 (stereo not given)	none (no result: Insulin prom inh, Yeast life ext, Yeast growth inh, RAM inhibit)
CC(C)NC(=O)Cn1cc(C(=O)C2CC2)c2ccccc21	none (no result: Insulin prom inh, Yeast life ext, Yeast growth inh)
CC1(C)Cc2c(c(N3CCOCC3)nc3sc(-c4ccc(C(=O)O)o4)c(N)c23)CO1	none
CCn1ccc(C(=O)Nc2ccc(S(=O)(=O)Nc3ccccc3OC)cc2)n1	Yeast life ext 67
Cc1ccc(S(=O)(=O)N(C)C)cc1NC(=O)COC(=O)/C(=C/c1ccc(F)cc1)c1cccs1	Insulin prom inh 64.3
CCOc1ccc(-n2c(SCC(=O)NC(C)CC)nc3n[nH]c(C)c3c2=N)cc1 (stereo not given)	Insulin prom up 3 (no result: Insulin prom inh)
CC1/C(=N/O)CC(c2ccccc2)N(C)C1c1ccccc1 (stereo not given)	Yeast growth inh 88.0 (no result: Yeast life ext, Insulin prom up)
C=C(C)COc1ccc(-c2[nH]ncc2Oc2ccc(OC)cc2)c(O)c1	none (no result: Insulin prom inh, Yeast life ext, Yeast growth inh, RAM inhibit)
O=C(CCc1ccc(S(=O)(=O)NC2CCCCC2)cc1)N(Cc1ccccc1)Cc1ccccc1	RAM inhibit 10.9
COc1ccc(CN(C(=O)CSc2nnc(-c3c[nH]c4ccccc34)o2)c2ccc(F)cc2)cc1OC	RAM inhibit 9.9 (no result: Yeast life ext)
Cc1ccc(NCc2ccccc2OCc2ccccc2F)cc1	none
COc1ccc(OC)c(C(=O)c2ccc(C(=O)c3cc(OC)ccc3OC)cc2)c1	none
COc1ccc(C(C[N+](=O)[O-])c2c(-c3ccccc3)cc3ccccn23)cc1OC (stereo not given)	none
O=C(CSc1cccc[n+]1[O-])c1cc2ccccc2o1	Yeast growth inh 99.2 (no result: Insulin prom inh)
CC(=O)Oc1oc(-c2ccccc2)nc1C=Nc1ccccc1	Yeast life ext 46.0
COc1ccccc1C(=O)/C=C/c1ccc(N2CCCCC2)c([N+](=O)[O-])c1	RAM inhibit 9.7
C=C(C)Cn1cnc2c(oc3nc4c(cc32)CCCC4)c1=O	none (no result: Insulin prom inh, Yeast life ext, Yeast growth inh, RAM inhibit)
NC(N)=N/N=C/c1ccc(OCc2ccc(Cl)cc2)cc1	Yeast growth inh 78
C=C(C)COc1ccc(-c2n[nH]c(C)c2-c2ccc(Br)cc2)c(O)c1	RAM inhibit 10.4 (no result: Insulin prom up)
Cc1c(N=C2Nc3cccc4cccc2c34)c(=O)n(-c2ccccc2)n1C	none
